Where a chain is given by its changes, count along the chain named.
Tests used:
[1] = molecular target: T1, PPARα (Mus musculus, UniProt P23204); experiment: PPRE-driven luciferase assay in primary astrocytes; type: cell-based; details: cultured astrocytes, different concentrations, 4 h
T1 sequence (P23204 1-468): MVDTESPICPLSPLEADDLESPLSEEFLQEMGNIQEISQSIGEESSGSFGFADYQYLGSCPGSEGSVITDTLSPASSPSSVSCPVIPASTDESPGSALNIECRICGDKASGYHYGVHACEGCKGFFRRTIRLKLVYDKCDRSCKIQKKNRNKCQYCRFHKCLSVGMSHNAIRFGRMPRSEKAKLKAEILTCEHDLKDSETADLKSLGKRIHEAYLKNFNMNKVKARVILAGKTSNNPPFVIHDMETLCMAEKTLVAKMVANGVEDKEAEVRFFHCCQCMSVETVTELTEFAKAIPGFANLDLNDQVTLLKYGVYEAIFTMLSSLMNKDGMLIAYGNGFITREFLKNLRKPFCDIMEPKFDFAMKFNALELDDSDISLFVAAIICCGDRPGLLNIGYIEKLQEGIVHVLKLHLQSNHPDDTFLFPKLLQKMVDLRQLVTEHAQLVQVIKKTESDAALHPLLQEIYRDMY

[2] = molecular target: T2, PPARβ-LBD (Homo sapiens, UniProt Q03181); experiment: GC-MS of hippocampal nuclear extracts after pull-down with GST-PPARβ-LBD; type: binding; details: mouse hippocampal nuclear extracts
T2 sequence (Q03181 211-439 limits assumed): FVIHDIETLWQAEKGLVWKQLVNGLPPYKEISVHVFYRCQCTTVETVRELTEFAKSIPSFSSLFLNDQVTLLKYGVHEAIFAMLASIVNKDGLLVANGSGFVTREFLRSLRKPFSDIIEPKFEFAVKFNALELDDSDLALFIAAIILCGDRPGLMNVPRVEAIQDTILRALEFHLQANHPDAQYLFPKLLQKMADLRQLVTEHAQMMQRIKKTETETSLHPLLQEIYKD

[3] = molecular target: T3, PPARα LBD (Homo sapiens, UniProt Q07869); experiment: Lanthascreen TR-FRET PPAR-alpha coactivator assay; type: biochemical
T3 sequence (Q07869 239-466 limits assumed): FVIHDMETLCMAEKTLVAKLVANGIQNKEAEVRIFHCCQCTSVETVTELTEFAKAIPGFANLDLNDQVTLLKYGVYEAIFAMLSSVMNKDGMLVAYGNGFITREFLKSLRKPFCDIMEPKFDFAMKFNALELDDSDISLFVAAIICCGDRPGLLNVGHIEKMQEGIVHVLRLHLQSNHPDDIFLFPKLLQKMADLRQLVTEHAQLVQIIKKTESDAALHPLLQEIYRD

[4] = molecular target: T4, Y464D-PPARα (Mus musculus, UniProt P23204, Y464D); experiment: Thermal shift assay of Y464D-PPARα with ligands; type: binding
T4 sequence (P23204 1-468 Y464D): T1 sequence (P23204 1-468) with Y464D
Outline: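 Differential scanning fluorimetry used purified Y464D-PPARα protein (0.5–1 μg per reaction) in kit thermal shift buffer with dye, with or without test compound. The real-time cycler ran 25°C for 2 min, then 70 cycles of 27°C 15 s/26°C 1 min with 1°C auto-increment. Signal was read on the ROX filter, and melting temperature (Tm) was derived.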

[5] = molecular target: T5, Y464D-Ppara (Mus musculus, UniProt P23204, Y464D); type: cell-based; details: Ppara-null astrocytes transduced with lenti-Y464D-Ppara, 4 h
T5 sequence (P23204 1-468 Y464D): T1 sequence (P23204 1-468) with Y464D

[6] = molecular target: T6, Y314D/Y464D-Ppara (Mus musculus, UniProt P23204, Y314D/Y464D); type: cell-based; details: Ppara-null astrocytes transduced with lenti-Y314D/Y464D-Ppara, 4 h
T6 sequence (P23204 1-468 Y314D/Y464D): T1 sequence (P23204 1-468) with Y314D, Y464D

Row | GC-MS peak after pull-down with PPARβ-LBD [2] | EC50 [3] [µM] | effect on Tm [4] | Structure (SMILES) | PPRE-luciferase activity [1] | PPRE-luciferase activity [5] | PPRE-luciferase activity [6]
1 | did not exhibit any peak | 5.26 | did not alter the Tm | CCCCCCCCCCCCCCCC(N)=O [HEX, hexadecanamide] | increased the PPRE-luciferase activity in a dose-dependent manner | unable to stimulate PPRE-luciferase activity | unable to stimulate PPRE-luciferase activity
2 | did not exhibit any peak | 4.84 | did not alter the Tm | CCCCCCCCC=CCCCCCCCC(N)=O [OCT, 9-octadecenamide] | increased the PPRE-luciferase activity in a dose-dependent manner | unable to stimulate PPRE-luciferase activity | unable to stimulate PPRE-luciferase activity
